Measurements: ChEMBL document CHEMBL1142195, “A novel nonnucleoside analogue that inhibits human immunodeficiency virus type 1 isolates resistant to current nonnucleoside reverse transcriptase inhibitors” (Antimicrob Agents Chemother, 2007)
Activity calls are given as the source filed them. The rule behind the calls is not given here.

Legend:
[1] = tested on: Human immunodeficiency virus 1; test: Antiviral activity against HIV1 isolate with RT K103N-V108I-P225H mutation; assay type: functional, organism-based
Outline: (§1)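 VSV-G-pseudotyped pNL4-3.Luc.R−E− molecular clones carrying the RT mutations, single-round infection of HeLa-JC53 cells (15,000/well) at MOI 0.03. Compounds serially diluted 1:4 in DMSO then in phenol red-free DMEM with 2% FBS, final DMSO 0.2%. Incubated 48 h at 37°C, 5% CO2. Luciferase read-out by chemiluminescence gives the EC50. Fold change is relative to wt virus, mean of two tests.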

[2] = target: T1, DNA polymerase alpha catalytic subunit (Homo sapiens) (UniProt P09884); test: Inhibition of human DNA polymerase alpha upto 45 uM
T1 sequence (whole entry): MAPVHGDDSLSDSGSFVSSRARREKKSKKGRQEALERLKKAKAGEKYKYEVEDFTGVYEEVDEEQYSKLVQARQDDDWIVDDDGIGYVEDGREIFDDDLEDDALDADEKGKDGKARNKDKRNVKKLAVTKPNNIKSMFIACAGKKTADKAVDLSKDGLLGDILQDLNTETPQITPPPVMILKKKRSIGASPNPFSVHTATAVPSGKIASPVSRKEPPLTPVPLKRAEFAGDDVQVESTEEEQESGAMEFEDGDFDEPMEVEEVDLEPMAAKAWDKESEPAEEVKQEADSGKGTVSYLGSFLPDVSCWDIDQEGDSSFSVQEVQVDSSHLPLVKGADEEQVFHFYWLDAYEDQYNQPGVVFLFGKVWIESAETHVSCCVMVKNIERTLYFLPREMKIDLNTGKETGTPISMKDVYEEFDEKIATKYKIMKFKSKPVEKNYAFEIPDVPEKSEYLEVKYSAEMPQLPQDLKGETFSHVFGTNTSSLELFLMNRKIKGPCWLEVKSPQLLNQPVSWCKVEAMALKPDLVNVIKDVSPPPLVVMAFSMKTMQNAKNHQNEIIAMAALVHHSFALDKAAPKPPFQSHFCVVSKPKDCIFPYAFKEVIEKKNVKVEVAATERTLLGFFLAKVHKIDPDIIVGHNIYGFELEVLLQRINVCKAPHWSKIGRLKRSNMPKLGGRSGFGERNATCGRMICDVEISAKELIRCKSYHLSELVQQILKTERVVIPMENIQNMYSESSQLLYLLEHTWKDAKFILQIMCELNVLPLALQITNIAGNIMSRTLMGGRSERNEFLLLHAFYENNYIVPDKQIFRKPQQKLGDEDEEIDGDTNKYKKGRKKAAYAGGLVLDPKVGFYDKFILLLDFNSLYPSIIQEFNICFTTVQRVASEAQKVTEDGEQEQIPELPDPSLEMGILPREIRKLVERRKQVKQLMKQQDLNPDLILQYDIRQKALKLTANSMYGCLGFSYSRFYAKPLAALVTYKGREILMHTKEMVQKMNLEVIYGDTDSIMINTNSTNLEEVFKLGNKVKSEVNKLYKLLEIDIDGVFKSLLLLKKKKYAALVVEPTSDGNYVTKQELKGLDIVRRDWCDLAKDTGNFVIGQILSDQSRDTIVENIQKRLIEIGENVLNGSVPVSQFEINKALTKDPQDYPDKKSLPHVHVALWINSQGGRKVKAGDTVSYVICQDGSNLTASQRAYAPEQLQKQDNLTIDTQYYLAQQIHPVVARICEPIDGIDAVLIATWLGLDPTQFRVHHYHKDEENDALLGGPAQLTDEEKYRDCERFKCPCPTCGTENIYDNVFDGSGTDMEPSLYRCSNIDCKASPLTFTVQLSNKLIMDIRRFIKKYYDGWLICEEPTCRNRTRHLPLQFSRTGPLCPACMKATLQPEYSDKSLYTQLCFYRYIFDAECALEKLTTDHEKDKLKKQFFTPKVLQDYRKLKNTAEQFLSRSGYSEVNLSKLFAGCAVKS

[3] = target: Human immunodeficiency virus type 1 reverse transcriptase (Human immunodeficiency virus 1, UniProt Q72547); test: Inhibition of HIV1 reverse transcriptase
Outline: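 E. coli-expressed HIV-1 RT (1 nM) with 16 μg/ml poly(rA)/oligo(dT)18 and 2 μM α-33P-TTP, 0–100 μM inhibitor. Buffer: 50 mM Tris-HCl pH 7.5, 5 mM MgCl2, 1 mM DTT, 60 μg/ml BSA. Run 1 h at 25°C, then TCA/pyrophosphate precipitation and radioactivity counted. IC50 = 50% inhibition of RT activity.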

[4] = tested on: Human immunodeficiency virus 1; test: Antiviral activity against wild type HIV1 NL4-3 in Hela-JC53 cells in the presence of 20% human serum after 48 hrs; assay type: functional, organism-based; conditions: Human immunodeficiency virus 1, NL4-3, Hela-JC53, 48 h
Outline: (§2)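 HeLa-JC53 cells (1.5 × 10^4) infected with VSV-G-pseudotyped NL4-3.Luci.R−E− reporter virus at MOI 0.03, with 1:4 serial compound dilutions. Heat-inactivated human serum added to final 0–50% on a basal 2% FBS medium. Incubated 48 h at 37°C in 5% CO2. Luciferase read-out; EC50 by nonlinear regression.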

[5] = tested on: Human immunodeficiency virus 1; test: Antiviral activity against wild type HIV1 NL4-3 in Hela-JC53 cells in the presence of 5% human serum after 48 hrs; assay type: functional, organism-based; conditions: Human immunodeficiency virus 1, NL4-3, Hela-JC53, 48 h; outline: as §2
[6] = tested on: Human immunodeficiency virus 1; test: Antiviral activity against HIV1 isolate with RT K103N-G190A mutation; assay type: functional, organism-based; outline: as §1
[7] = tested on: Human immunodeficiency virus 1; test: Antiviral activity against HIV1 isolate with RT A98G mutation; assay type: functional, organism-based; outline: as §1
[8] = tested on: Human immunodeficiency virus 1; test: Antiviral activity against HIV1 isolate with RT V106I mutation; assay type: functional, organism-based; outline: as §1
[9] = tested on: Human immunodeficiency virus 1; test: Antiviral activity against HIV1 isolate with RT Y181C mutation in Hela-JC-53 cells; assay type: functional
[10] = tested on: Human immunodeficiency virus 1; test: Antiviral activity against HIV1 isolate with RT F227L mutation in Hela-JC-53 cells; assay type: functional
[11] = tested on: Human immunodeficiency virus 1; test: Antiviral activity against HIV1 isolate with RT V106I, Y181C, F227L mutation in Hela-JC-53 cells; assay type: functional
[12] = tested on: Human immunodeficiency virus 1; test: Antiviral activity against HIV1 isolate with RT V106I, Y181C, F227L, T369I mutation in Hela-JC-53 cells; assay type: functional
[13] = tested on: Human immunodeficiency virus 1; test: Antiviral activity against HIV1 isolate with RT V106I, D123G, Y181C, F227L mutation in Hela-JC-53 cells; assay type: functional
[14] = tested on: Human immunodeficiency virus 1; test: Antiviral activity against HIV1 NL4-3 with Y188L mutation in Hela-JC53 cells in the presence of 20% human serum after 48 hrs; assay type: functional, organism-based; conditions: Human immunodeficiency virus 1, NL4-3, Hela-JC53, 48 h
Outline: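 VSV-G-pseudotyped Y188L NL4-3.Luci.R−E− virus (MOI 0.03) infecting HeLa-JC53 cells (1.5 × 10^4) in phenol red-free DMEM with 2% FBS. Serially diluted compound was added, then heat-inactivated human serum at final 0, 5, 10, 20, 30, 40 or 50%. Cultures ran 48 h at 37°C in 5% CO2, read by Bright-Glo luciferase chemiluminescence. EC50 was taken by nonlinear regression.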

[15] = Cmax in dog at 10 mg/kg, iv; assay type: ADME, organism-based, Canis lupus familiaris; set-up: dose 10 mg/kg, route intravenous; conditions: in vivo
[16] = Half life in dog at 10 mg/kg, iv; assay type: ADME, organism-based, Canis lupus familiaris; set-up: dose 10 mg/kg, route intravenous; conditions: in vivo
[17] = tested on: Human immunodeficiency virus 1; test: Antiviral activity against HIV1 isolate with RT K103N-L100I mutation; assay type: functional, organism-based; outline: as §1
[18] = tested on: Human immunodeficiency virus 1; test: Antiviral activity against HIV1 isolate with RT K101E mutant; assay type: functional, organism-based; outline: as §1

Compound: NS(=O)(=O)c1ccc(NC(=O)CSc2nnc(Br)n2-c2ccc(C3CC3)c3ccccc23)c(Cl)c1
- EC50 [1]: 0.15 nM
- Activity [2]: inactive
- IC50 [3]: 4 nM
- EC50 [4]: 7.1 nM
- EC50 [5]: 2.4 nM
- EC50 [6]: 0.32 nM
- EC50 [7]: 0.3 nM
- EC50 [8]: 0.09 nM
- Fold change [9]: 1.9
- Fold change [10]: 0.7
- Fold change [11]: 18.7
- Fold change [12]: 111.9
- Fold change [13]: 9.1
- EC50 [14]: 43.3 nM
- Cmax [15]: 4420 ng/mL
- half-life [16]: 173 min
- EC50 [17]: 0.05 nM
- EC50 [18]: 0.26 nM
